High-throughput results: PubChem, several laboratories
L major viab – Leishmania major promastigote growth inhibition | Leishmania major promastigotes, resazurin fluorescence viability | inhibition, % at 10 µM | hit rate 9% among 200,000; in the data active = inhibition above about 50%;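 also: promastigotes grown with compound for 44 hours at 28 °C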
Diaphorase act – counter-screen for diaphorase-based assays: diaphorase activators and chemical reducers; Diaphorase/resazurin coupled assay, resorufin fluorescence, 16 min; hits give high values; 1 = vehicle wells, 0 = NADH-free wells; activation factor at 20 µM; hit rate 0.005% among 190,000; AID 1229;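 active = diaphorase activity raised at least twofold by the compound at 20 µM; inactive = activation factor below 2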
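Material: purified diaphorase enzyme from Clostridium kluyveri / Medium: HEPES pH 7.4 buffer with MgCl2 and Tween 20 / Schedule: enzyme reaction of 16 min at room temperature / Measured by: resorufin fluorescence, excitation 544 nm, emission 590 nm / Evaluation: rise in resorufin formation, marking diaphorase activation or chemical reduction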
PMI act – increases human mannose-6-phosphate isomerase activity; P34949; purified human PMI, coupled resazurin fluorescence, 20 min; hits give high values; 1 = vehicle control, 0 substrate-free wells; activation factor at 20 µM; hit rate 0.005% among 190,000; AID 1214;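 active = activation factor of 2 or more at 20 µM, relative to plate controls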
Target sequence (P34949 whole entry, looked up): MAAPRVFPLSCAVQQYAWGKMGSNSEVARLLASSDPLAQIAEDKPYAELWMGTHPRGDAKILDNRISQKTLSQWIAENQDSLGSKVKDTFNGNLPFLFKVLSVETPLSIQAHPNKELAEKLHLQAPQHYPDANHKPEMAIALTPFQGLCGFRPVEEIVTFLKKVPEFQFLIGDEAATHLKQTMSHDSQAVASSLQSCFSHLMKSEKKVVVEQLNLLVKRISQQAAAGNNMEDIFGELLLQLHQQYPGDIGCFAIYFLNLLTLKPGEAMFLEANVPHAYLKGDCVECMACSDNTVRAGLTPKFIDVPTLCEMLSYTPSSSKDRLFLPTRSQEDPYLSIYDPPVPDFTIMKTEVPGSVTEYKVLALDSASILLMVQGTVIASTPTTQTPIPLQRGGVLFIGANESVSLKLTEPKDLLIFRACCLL
WT yeast gro inh – growth inhibition of WT yeast, mitochondrial fusion screen; mitochondrial fusion phenotypic screen, WT strain; inhibition, % at 10 µM; hit rate 2.1% among 190,000; AID 1362; in the data active = inhibition above about 58%; tested in S. cerevisiae
PMI act hi M6P – increases human PMI activity with near-saturating mannose 6-phosphate | AID 1216 | activation factor at 20 µM | P34949 | hit rate 0.34% among 190,000 | coupled PMI enzyme assay, resazurin fluorescence, 20 min; hits give high values; 1 = untreated enzyme, 0 = substrate-free blank;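 active = activation factor of 2 or more at 20 µM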
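Test system: Human PMI in coupled enzyme assay | Input: 15 ng/mL PMI | Medium: HEPES-buffered pH 7.4 with magnesium and detergent | Compound: One concentration, 20 µM, in 1% DMSO | Incubation: Enzyme reaction with compound 20 min at room temperature | Detection: Diaphorase-driven resazurin-to-resorufin fluorescence, excitation 544, emission 590 nm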
Active calls of the source: *; . = not tested or not shown. Most compounds without a hit are left out; they make up all but 10% or so of the library.

SMILES	L major viab	Diaphorase act	PMI act	WT yeast gro inh	PMI act hi M6P
O=C(CCCOc1ccc(Cl)cc1Cl)Nc1ccncc1	99*	0.9	0.9	16	1
S=C(NCCN1CCOCC1)Nc1ccc(Cl)cc1	2	0.9	1.1	10	1
CCOc1cc(CNCc2cccs2)ccc1OCC(=O)NC(C)(C)C	5	1	1	-5	1.1
Cc1cc(-c2cccc([N+](=O)[O-])c2)nc2ccc3ccccc3c12	-5	0.9	1.1	-2	1.1
O=C(c1ccccn1)N1N=C2/C(=C/c3ccc(F)cc3)CCCC2C1c1ccc(F)cc1 (centres undefined)	18	0.7	0.8	74*	0.9
Cc1cc(C)nc(NC(=O)/C=C/c2ccc(Cl)cc2Cl)c1	30	0.9	0.9	74*	0.9
CCNC(=O)C12CCC(C)(C(=O)O1)C2(C)C (centres undefined)	-12	1	1	-8	1
CON1C(=O)C(=O)N(OC)C(C)(C)C1C (centres undefined)	-1	0.9	0.9	26	1
O=C(Nc1cccc(S(=O)(=O)N2CCCCCC2)c1)c1cc(=O)c2ccccc2o1	21	0.8	1	12	1
CCOc1ccc(NC(=O)NCCCN2CCCC2)cc1	-4	0.9	1.1	-14	1.1
CCOC(=O)C(C)On1c(SC(C)C(=O)OCC)nc2ccccc2c1=O (centres undefined)	12	0.9	1.1	-2	1.1
Cc1c(SCCO)c(=O)[nH]c2cc3c(cc12)OCO3	2	0.9	1.1	1	1.1
O=C(Nc1ccc(F)cc1)c1ccccc1NS(=O)(=O)N1CCCC1	-3	0.8	0.8	34	0.9
COc1ccc(Nc2nc(N)nc(CN3CCC(Cc4ccccc4)CC3)n2)cc1	87*	0.8	0.9	5	0.9
Cc1ccc(C(=O)N2CCN(c3ccccc3Cl)CC2)cc1[N+](=O)[O-]	-1	0.9	0.9	76*	0.9
CSc1ccc(C(=S)N2CCN(Cc3ccccc3)CC2)cc1	94*	0.6	0.9	53	0.8
Cc1cc(N2CCN(S(=O)(=O)c3ccc(Cl)c(Cl)c3)CC2)c2ccccc2n1	74*	0.8	0.9	69*	1
Cn1c(/N=C/c2cc(Cl)ccc2O)nc2ccccc21	3	0.5	0.7	7	0.5
CC(C)c1ccc(C2C3CSCC=C3C(C#N)=C(N)C2(C#N)C#N)cc1 (centres undefined)	98*	0.7	0.7	19	0.8
Cc1cc(C)nc(NC(=O)c2c(-c3ccccc3Cl)noc2C)c1	2	0.9	1	-2	1
c1ccc2sc(Nc3nc4cc5c(cc4s3)OCO5)nc2c1	90*	1.2	1.1	22	1
CCOC(=O)c1ccc(N2C(=O)C3C(/C=C/c4ccccc4)OC4(C(=O)c5ccccc5C4=O)C3C2=O)cc1 (centres undefined)	40	0.8	1	9	1
O=C(Cn1cc([N+](=O)[O-])cn1)Nc1ccn(Cc2c(F)c(F)c(F)c(F)c2F)n1	2	0.9	0.9	-9	0.9
COc1cc2[nH]c(=O)n(CCC(=O)N3CCC(N4CCCCC4)CC3)c(=O)c2cc1OC	3	0.9	1	71*	1
Cc1nc2ccccc2nc1CN1CCC(CO)(CC2CCCCO2)CC1 (centres undefined)	69*	0.9	0.9	4	1
SMILES	L major viab	Diaphorase act	PMI act	WT yeast gro inh	PMI act hi M6P
CN(CC(=O)Nc1ccc(Cl)c(Cl)c1)C(=O)C12CC3CC(CC(C3)C1)C2	92*	0.8	0.9	76*	0.8
CC1C/C(=N/Nc2nc3ccccc3[nH]2)CC(C)(C)C1 (centres undefined)	85*	0.9	1.1	13	1
Fc1ccc2[nH]c3c(N4CCN(C5CCCCC5)CC4)ncnc3c2c1	85*	1	1.1	-1	1.1
COc1cccc(CC2(CO)CCCN(Cc3cn(C)c4ccccc34)C2)c1 (centres undefined)	26	0.8	0.8	9	0.9
O=C(Nc1nnc(C2=COCCO2)o1)c1ccc(Cl)cc1	4	1	1	60*	1
COc1ccc(C(=O)N/C(=C/c2cccs2)C(=O)NC(C)(C)C)cc1OC	-1	1	1	-9	1.1
O=C(NCc1cccnc1)c1cccc(Cl)c1	-7	0.9	0.9	-2	0.9
CC1(C)CC(c2nc(-c3ccccc3)cs2)CCS1 (centres undefined)	-3	0.9	0.9	61*	1
Cc1cc2cc(CN(Cc3nnnn3C3CCCCC3)CC3CCCO3)c(=O)[nH]c2cc1C (centres undefined)	82*	0.7	1	7	0.8
